Assay outcomes: PubChem BioAssay, several laboratories
A selection: hits, their analogues and other compounds. The true share with any hit is near 2.7%.
Rev-RRE block – HIV-1 Rev-RRE binding inhibitors, primary screen, biochemical, FRET, protein-RNA interaction; 0.79% of 97,000 active; AID 704, 2007; P05866; inhibition, % at 8 µM; Rev peptide-RRE RNA binding;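 active means inhibition above the screen-wide mean plus 3 SD, cut at about 35% in these data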;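 further: 0% = median DMSO wells and 100% = median Neomycin B control wells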
Target sequence (P05866 whole entry, looked up): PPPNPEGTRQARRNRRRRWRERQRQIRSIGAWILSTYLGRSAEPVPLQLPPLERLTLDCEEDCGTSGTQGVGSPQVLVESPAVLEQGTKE
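Material: labelled RRE RNA duplex and labelled Rev peptide / Buffer or medium: HEPES pH 7.5 salt buffer with EDTA / Compound dosing: single point, 8 µM final nominal compound concentration / Benchmarks: DMSO low control, neomycin B high control / Timing: 5 min preincubation and 15 min binding, 25 °C / Technique: FRET fluorescence readout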
Plk1 PBD FP – Plk1 polo box domain binding inhibitors, primary screen, biochemical, fluorescence polarization | Plk1 PBD phosphopeptide binding | inhibition, %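 (tested at about 20 µM)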 | 0.13% of 97,000 active | Serine/threonine-protein kinase PLK1 (Homo sapiens), P53350; in the data active means inhibition above about 34%, passing the limit was not always enough
Target sequence (P53350 whole entry, looked up, the tested form may be a part): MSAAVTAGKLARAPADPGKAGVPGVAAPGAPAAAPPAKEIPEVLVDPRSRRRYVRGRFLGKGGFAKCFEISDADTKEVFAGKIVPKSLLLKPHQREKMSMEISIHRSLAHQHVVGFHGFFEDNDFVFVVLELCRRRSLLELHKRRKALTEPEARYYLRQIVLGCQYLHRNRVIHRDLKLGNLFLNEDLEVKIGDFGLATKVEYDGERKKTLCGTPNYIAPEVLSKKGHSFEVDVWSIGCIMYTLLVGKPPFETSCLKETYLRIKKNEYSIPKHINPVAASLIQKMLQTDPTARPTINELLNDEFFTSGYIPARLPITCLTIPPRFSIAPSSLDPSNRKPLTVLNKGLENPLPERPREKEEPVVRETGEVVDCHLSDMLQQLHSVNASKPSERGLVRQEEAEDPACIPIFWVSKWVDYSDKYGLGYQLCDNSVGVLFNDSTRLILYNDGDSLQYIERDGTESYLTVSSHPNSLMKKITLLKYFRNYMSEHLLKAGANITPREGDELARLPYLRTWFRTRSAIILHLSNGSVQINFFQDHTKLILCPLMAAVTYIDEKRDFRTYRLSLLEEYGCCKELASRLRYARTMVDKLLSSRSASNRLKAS
LYP inh 2 – PTPN22 phosphatase inhibitors, primary screen, biochemical, DiFMUP fluorescence, 2 µM | 0.21% of 96,000 active | AID 640, 2007 | inhibition, % at 2 µM | Tyrosine-protein phosphatase non-receptor type 22 (Homo sapiens), Q9Y2R2 | recombinant LYP catalytic domain;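 active means inhibition at 2 µM at or above a set limit, the screen mean plus 3 SD, cut at about 24% in these data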;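 further: 0% = DMSO with enzyme and 100% = enzyme fully blocked by orthovanadate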
PLK1 kinase inh – human PLK1 kinase inhibitors, primary screen, biochemical, TR-FRET | Serine/threonine-protein kinase PLK1 (Homo sapiens), P53350 | recombinant PLK1 kinase, TR-FRET peptide phosphorylation | inhibition, % at 10 µM | 0.53% of 97,000 active;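 active means inhibition of 50% or more in the single-concentration screen; inactive means inhibition below 50%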;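 further: 0% = DMSO max control and 100% = H-89 dihydrochloride min control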
DAT uptake mod – changed hDAT dopamine uptake under cocaine IC80, either direction, primary screen, cocaine antagonist project, cell-based, LLC-PK1 hDAT, [14C]-dopamine uptake, MLSMR; Sodium-dependent dopamine transporter (Homo sapiens), Q01959; LLC-PK1 hDAT cells, [14C]-dopamine uptake with cocaine IC80; actives deviate in either direction; B-score at 10 µM; 1.3% of 110,000 active; AID 449768, 2010;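 active means Z score or B-score, a plate-position-corrected score, falls beyond the plate's 99.7% confidence bounds, in either direction; inactive means both scores lie inside the 99.7% bounds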;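 further: scored against the spread of the other compound wells on the same plate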
PTPN22 act – LYP phosphatase activators, primary screen, biochemical, DiFMUP fluorescence, 2 µM. recombinant LYP; 0 = plate median, 100 = signal doubled. activation, % at 2 µM. Tyrosine-protein phosphatase non-receptor type 22 (Homo sapiens), Q9Y2R2. 0.11% of 96,000 active;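 active means activation at 2 µM above a set limit, the mean plus 5 SD, cut at about 37% in these data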
Numbers without * were called inactive; x = no result given; [ ] = remark or other dose.

SMILES | Rev-RRE block | Plk1 PBD FP | LYP inh 2 | PLK1 kinase inh | DAT uptake mod | PTPN22 act
c1cnc(Oc2ccc(-c3nnco3)cc2)cn1 | 12.6 | -3.0 | 3.0 | -11.7 | -0.438 | -3.6
O=C(CCCCCCN1C(=O)c2ccccc2C1=O)N1CCC(c2ccccc2)C1 (stereo not given) | 1.2 | -9.6 | 11.3 | -9.3 | 3.4* | -11.9
CCn1nc(Cc2cccc3ccccc23)c(C#N)c1N | x | x | x | x | 1.61 | x
O=C(O)CSc1nnc(-c2cccnc2)n1Cc1ccccc1 | x | x | x | x | -7.05* | x
Cc1ccc(-n2c(C)cc(C(=S)N3CCOCC3)c2C)cc1C | -0.8 | 7.5 | 18.9 | -11.2 | -0.138 | -15.8
COc1cccc(-n2cnnn2)c1 | 9.3 | -3.7 | -15.8 | -15.8 | -0.182 | 15.2
CCOC(=O)c1c(-c2ccccc2)oc2cc(CN(C)C)c(O)c(CN(C)C)c12 | 57.7* | 13.3 | -9.6 | -8.6 | x | 10.3
COc1ccc(/C(O)=C/c2nc3ccccc3n(-c3ccccc3)c2=O)cc1 | 78.0* | -4.2 | 2.2 | -15.5 | 1.05 | 0.7
N#C/C(=C(/O)COC(=O)CCc1ccc(S(=O)(=O)N2CCOCC2)cc1)c1nc2ccccc2[nH]1 | 45.2* | 3.8 | 1.8 | 1.7 | -0.613 | -2.8
CCn1c(SCC(=O)c2ccc3c(c2)Cc2ccccc2-3)nnc1-c1ccc(N)cc1 | 3.0 | 18.8 | 11.5 | -5.2 | 1.71* | -11.1
Cc1c(N2C(=O)/C(=C\c3cccc4ccccc34)SC2=S)c(=O)n(-c2ccccc2)n1C | -0.1 | -29.5 | 10.4 | -0.7 | -0.592 | -12.2
CCOC(=O)C1C(=O)Oc2ccc3ccccc3c2C1C1CCOC1=O (stereo not given) | 2.1 | 10.5 | x | 63.2* | 0.099 | x
COc1ccccc1Nc1nc(N)nc(CN2CCN(c3ccccc3F)CC2)n1 | 9.6 | 4.6 | -1.6 | -8.0 | 2.81* | 2.1
CCOC(=O)c1sc(NC(=O)CSc2nnc(C)s2)c(C(=O)OCC)c1C | 15.9 | -8.7 | 10.3 | -9.8 | -0.72 | -11.0
O=C(Nc1ccc2c(c1)OCO2)C(c1ccc(Cl)cc1)N1CCN(C(=O)c2ccco2)CC1 (stereo not given) | 7.8 | -6.7 | 1.5 | -7.2 | 2.36* | -4.3
COc1cccc(C2C=C(c3ccc(Br)s3)Nc3ncnn32)c1OC (stereo not given) | x | x | x | x | 0.597 | x
O=c1[nH]c2ccc(Cl)cc2c(-c2ccccc2)c1SC(=S)N1CCOCC1 | 6.3 | -5.8 | 12.4 | -7.3 | 0.56 | -11.5
CCOC(=O)C1=C(O)/C(=C/c2cc(OC)c(OC)c(OC)c2)SC1=Nc1ccc(OC)cc1 | 1.2 | 9.0 | 13.3 | -13.9 | x | -11.5
O=C(O)c1ccccc1C1=Nc2ccc(O)cc2Oc2cc(O)ccc21 | 77.5* | 49.8* | 9.3 | 4.3 | -0.912 | -11.7
c1coc(CNc2c3c(nc4ccccc24)CCC3)c1 | 36.2* | -4.2 | 10.4 | 12.3 | 0.377 | -11.0
O=C(NCC1CCCO1)C1CCN(C(=O)c2ccc(Br)cc2)CC1 (stereo not given) | 6.3 | -1.3 | -9.4 | -17.8 | 0.122 | 3.5
CC(C)=CCOc1ccc([C@@H]2COc3c(ccc4c3C=CC(C)(C)O4)C2)c(O)c1 | x | x | x | x | -0.291 | x
COc1ccc(S(=O)(=O)Cc2ccc(C(=O)N3CCc4ccccc4C3)o2)cc1 | 7.0 | 14.7 | -4.1 | -13.2 | 2.42* | 1.8
Cc1ccc(/C=C2\CCC3=C2OC(N)=C(C#N)C3c2ccc(C)cc2)cc1 (stereo not given) | 138.4*[fluorescence artefact?] | -120.2 | 5.8 | -9.3 | 1.53 | -3.8
CCn1cc(/C=N/NS(=O)(=O)c2ccc(OC)cc2)c(C)n1 | 5.2 | 10.6 | 0.4 | -7.8 | 0.359 | -0.8
SMILES | Rev-RRE block | Plk1 PBD FP | LYP inh 2 | PLK1 kinase inh | DAT uptake mod | PTPN22 act
N#C[C@@H]1[C@@H]2C(=O)N(c3ccc4c(c3)OCCO4)C(=O)[C@@H]2C2c3ccccc3C=CN21 (stereo not given in full) | 41.8* | -5.2 | -7.3 | -14.4 | 0.792 | 10.7
Cc1cc(-c2ccco2)n2c(nc3ccccc32)c1C#N | 47.0* | -0.6 | 3.5 | -6.8 | x | -3.4
COc1c(/C=N/Nc2ccc([N+](=O)[O-])cc2[N+](=O)[O-])c(C)nn1-c1ccccc1 | 10.5 | -21.6 | 8.0 | -0.1 | 0.0627 | -5.5
COC(=O)C1=C(C)N=c2s/c(=C/c3ccoc3)c(=O)n2C1c1ccccc1 (stereo not given) | 50.7* | -53.0 | -1.4 | -10.9 | -0.48 | -2.7
Cc1ccccc1OCC(=O)Nc1ccc(N2CCN(S(C)(=O)=O)CC2)cc1 | 0.0 | -18.8 | -1.6 | -8.9 | -8.1* | 0.5
O=C(CO/N=C/c1cccc([N+](=O)[O-])c1)Nc1ccc2ccccc2c1 | 10.7 | 8.4 | -4.2 | -11.6 | 0.197 | 6.7
Cc1ccc(N=Nc2c(N)[nH]n3c(=O)cc(-c4ccccc4)nc23)cc1 | 1.3 | -28.4 | 23.6 | -12.6 | 1.64* | -21.7
COc1c(N2CCN(C(=S)NCc3ccccc3)C(C)C2)c(F)cc2c(=O)c(C(=O)O)cn(C3CC3)c12 (stereo not given) | -8.2 | 11.9 | 35.1* | -16.3 | 3.29 | -34.0
Cc1ccc(C2=CC(c3ccc(C)cc3)n3ncnc3N2)cc1 (stereo not given) | x | x | x | x | -0.0587 | x
COc1ccc(OCC(=O)OCCN2C(=O)c3ccccc3C2=O)cc1 | -7.1 | -12.4 | 2.8 | -14.0 | 1.37 | -4.3
COCCNC(=S)NC12CC3CC(CC(C3)C1)C2 | -1.8 | -17.2 | 0.6 | -7.1 | -0.35 | -1.5
O=C1NC(=S)N/C1=C/c1ccc(-c2c(Br)cc([N+](=O)[O-])cc2Br)o1 | 38.0* | -3.1 | 16.9 | -18.5 | x | -13.7
O=C(Nc1ccccc1)NC1(C(=O)NCc2cccs2)CCCCC1 | 5.8 | -29.6 | 4.2 | -4.3 | -0.537 | -0.2
COc1cccc(NC(=O)CN2CCN(c3ccc(F)cc3)CC2)c1 | 6.8 | -0.6 | 2.7 | -7.5 | -2.46* | -2.8
O=C(CCc1ccc(Oc2cc([N+](=O)[O-])cc([N+](=O)[O-])c2)cc1)N1CCCCC1 | 8.4 | 33.4 | x | -8.7 | 1.65 | x
CC[C@]1(O)CC2CN(CCc3c([nH]c4ccccc34)[C@@](C(=O)OC)(c3cc4c(cc3OC)N(C)[C@H]3[C@@](O)(C(N)=O)[C@H](O)[C@]5(CC)C=CCN6CC[C@]43[C@@H]65)C2)C1 (stereo not given in full) | x | x | x | x | -1.23 | x
Cc1ccc(C2C3CSCC=C3C(C#N)=C(N)C2(C#N)C#N)cc1 (stereo not given) | x | x | x | x | 1.53 | x
